Measurements as given in ChEMBL document CHEMBL4011622, “The Structure-Activity Relationship of a Tetrahydroisoquinoline Class of N-Methyl-d-Aspartate Receptor Modulators that Potentiates GluN2B-Containing N-Methyl-d-Aspartate Receptors” (J Med Chem, 2017).
pEC50: −log10 of the molar value.

How the values were obtained:
[1] = molecular target: T1, Glutamate NMDA receptor; Grin1/Grin2c (Rattus norvegicus) (UniProt P35439+Q00961); test: Positive allosteric modulation of recombinant rat GluN1/GluN2C receptor expressed in xenopus laevis oocyte assessed as potentiation of glutamate and glycine-induced current response at 10 uM at holding potential -40mV by two electrode voltage clamp method relative to control; conditions: for Activity: 30 uM, in the assay text read “at 30 uM” for “at 10 uM”; for Emax: 10 uM
Procedure, shortened: (§1)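 Two-electrode voltage clamp at -40 mV, 23°C, pH 7.4 Ba²⁺ recording solution, on Xenopus oocytes expressing rat NMDA receptors. Currents were evoked by 100 µM glutamate plus 30 µM glycine, with compound co-applied (DMSO 0.05–0.5% final). […] Each compound used at least 4 oocytes from at least 2 frogs.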

[2] = molecular target: T2, Ionotropic glutamate receptor NMDA 1/2D (Rattus norvegicus) (UniProt P35439+Q62645); test: Positive allosteric modulation of recombinant rat GluN1/GluN2D receptor expressed in xenopus laevis oocyte assessed as potentiation of glutamate and glycine-induced current response at 10 uM at holding potential -40mV by two electrode voltage clamp method relative to control; procedure, shortened: as §1
[3] = molecular target: T3, Glutamate NMDA receptor; Grin1/Grin2b (Rattus norvegicus) (UniProt P35439+Q00960); test: Positive allosteric modulation of recombinant rat GluN1/GluN2B receptor expressed in xenopus laevis oocyte assessed as potentiation of glutamate and glycine-induced current response at 30 uM at holding potential -40mV by two electrode voltage clamp method relative to control
[4] = molecular target: T3, Glutamate NMDA receptor; Grin1/Grin2b (Rattus norvegicus); test: Positive allosteric modulation of recombinant rat GluN1/GluN2B receptor expressed in xenopus laevis oocyte assessed as potentiation of glutamate-induced current response at 30 uM at holding potential -40mV by two electrode voltage clamp method
[5] = molecular target: T1, Glutamate NMDA receptor; Grin1/Grin2c (Rattus norvegicus); test: Positive allosteric modulation of recombinant rat GluN1/GluN2C receptor expressed in xenopus laevis oocyte assessed as potentiation of glutamate and glycine-induced current response at 30 uM at holding potential -40mV by two electrode voltage clamp method relative to control
Procedure, shortened: (§2)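 Two-electrode voltage clamp at -40 mV, 23°C, pH 7.4 Ba²⁺ recording solution, on Xenopus oocytes expressing rat NMDA receptors. Currents were evoked by 100 µM glutamate plus 30 µM glycine, with compound co-applied (DMSO 0.05–0.5% final). Each compound used at least 4 oocytes from at least 2 frogs.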

[6] = molecular target: T2, Ionotropic glutamate receptor NMDA 1/2D (Rattus norvegicus); test: Positive allosteric modulation of recombinant rat GluN1/GluN2D receptor expressed in xenopus laevis oocyte assessed as potentiation of glutamate and glycine-induced current response at 30 uM at holding potential -40mV by two electrode voltage clamp method relative to control; procedure, shortened: as §2
[7] = molecular target: T1, Glutamate NMDA receptor; Grin1/Grin2c (Rattus norvegicus); test: Positive allosteric modulation of recombinant rat GluN1/GluN2C receptor expressed in xenopus laevis oocyte assessed as compound concentration required to show two fold increase in glutamate and glycine-induced current response at holding potential -40mV by two electrode voltage clamp method
[8] = molecular target: T2, Ionotropic glutamate receptor NMDA 1/2D (Rattus norvegicus); test: Positive allosteric modulation of recombinant rat GluN1/GluN2D receptor expressed in xenopus laevis oocyte assessed as compound concentration required to show two fold increase in glutamate and glycine-induced current response at holding potential -40mV by two electrode voltage clamp method
[9] = molecular target: T3, Glutamate NMDA receptor; Grin1/Grin2b (Rattus norvegicus); test: Positive allosteric modulation of recombinant rat GluN1/GluN2B receptor expressed in xenopus laevis oocyte assessed as potentiation of glutamate and glycine-induced current response at 10 uM at holding potential -40mV by two electrode voltage clamp method relative to control; conditions: 30 uM, in the assay text read “at 30 uM” for “at 10 uM”; procedure, shortened: as §1
[10] = molecular target: Glutamate NMDA receptor; Grin1/Grin2b (Rattus norvegicus, UniProt P35439+Q00960); test: Positive allosteric modulation of recombinant rat GluN1/GluN2B receptor expressed in xenopus laevis oocyte assessed as potentiation of glutamate and glycine-induced current response at holding potential -40mV by two electrode voltage clamp method; procedure, shortened: as §2
[11] = molecular target: Glutamate NMDA receptor; Grin1/Grin2c (Rattus norvegicus, UniProt P35439+Q00961); test: Positive allosteric modulation of recombinant rat GluN1/GluN2C receptor expressed in xenopus laevis oocyte assessed as potentiation of glutamate and glycine-induced current response at holding potential -40mV by two electrode voltage clamp method; procedure, shortened: as §2
[12] = molecular target: T1, Glutamate NMDA receptor; Grin1/Grin2c (Rattus norvegicus); test: Positive allosteric modulation of recombinant rat GluN1/GluN2C receptor expressed in xenopus laevis oocyte assessed as potentiation of glutamate and glycine-induced current response at 30 uM at holding potential -40mV by two electrode voltage clamp method relative to control
[13] = molecular target: T3, Glutamate NMDA receptor; Grin1/Grin2b (Rattus norvegicus); test: Positive allosteric modulation of recombinant rat GluN1/GluN2B receptor expressed in xenopus laevis oocyte assessed as potentiation of glutamate and glycine-induced current response at 30 uM at holding potential -40mV by two electrode voltage clamp method relative to control; procedure, shortened: as §1
[14] = molecular target: Ionotropic glutamate receptor NMDA 1/2D (Rattus norvegicus, UniProt P35439+Q62645); test: Positive allosteric modulation of recombinant rat GluN1/GluN2D receptor expressed in xenopus laevis oocyte assessed as potentiation of glutamate and glycine-induced current response at holding potential -40mV by two electrode voltage clamp method; procedure, shortened: as §2
[15] = molecular target: T3, Glutamate NMDA receptor; Grin1/Grin2b (Rattus norvegicus); test: Positive allosteric modulation of recombinant rat GluN1/GluN2B receptor expressed in xenopus laevis oocyte assessed as compound concentration required to show two fold increase in glutamate and glycine-induced current response at holding potential -40mV by two electrode voltage clamp method
[16] = Drug metabolism in human liver microsomes assessed as P450 mediated drug metabolite formation by measuring parent compound half life at […] by LC/MS/MS analysis; format: ADME
[17] = Drug metabolism in human liver microsomes assessed as UGT mediated drug metabolite formation by measuring parent compound half life at […] by LC/MS/MS analysis; format: ADME
[18] = molecular target: T2, Ionotropic glutamate receptor NMDA 1/2D (Rattus norvegicus); test: Positive allosteric modulation of recombinant rat GluN1/GluN2D receptor expressed in xenopus laevis oocyte assessed as potentiation of glycine-induced current response at 30 uM at holding potential -40mV by two electrode voltage clamp method
[19] = molecular target: Glutamate NMDA receptor; Grin1/Grin2a (Rattus norvegicus) (UniProt P35439+Q00959); test: Positive allosteric modulation of recombinant rat GluN1/GluN2A receptor expressed in xenopus laevis oocyte co-expressing GluN2B assessed as potentiation of glutamate and glycine-induced current response at 10 uM at holding potential -40mV by two electrode voltage clamp method relative to control
[20] = molecular target: T3, Glutamate NMDA receptor; Grin1/Grin2b (Rattus norvegicus); test: Positive allosteric modulation of recombinant rat GluN1/GluN2B receptor expressed in xenopus laevis oocyte co-expressing GluN2A at 10 uM assessed as potentiation of glutamate and glycine-induced current response at holding potential -40mV by two electrode voltage clamp method relative to control
Procedure, shortened: (§3)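 Triheteromeric GluN1/GluN2A/GluN2B receptors were expressed in oocytes using GluN2 subunits with modified intracellular domains controlling surface expression. Compound was tested at 10 µM by TEVC at -40 mV against maximally effective glutamate and glycine; n=14 oocytes.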

[21] = molecular target: Ionotropic glutamate receptor NMDA1/2A/2B (Rattus norvegicus) (UniProt P35439+Q00959+Q00960); test: Positive allosteric modulation of recombinant rat GluN1/GluN2A/GluN2B receptor expressed in xenopus laevis oocyte assessed as potentiation of glutamate and glycine-induced current response at 10 uM at holding potential -40mV by two electrode voltage clamp method relative to control; procedure, shortened: as §3

Compound	Activity [2] [%]	Emax [5] [%]	Emax [6] [%]	CD [7] [µM]	CD [8] [µM]	pEC50 [10]	pEC50 [11]	Emax [13] [%]	pEC50 [14]	CD [15] [µM]	also measured
CCOc1ccc(OCC2c3ccc(OC(C)C)cc3CCN2C(=O)c2cc(Cl)cc(Cl)c2)cc1 (stereo not given)	80										Activity [1]: 97%; Activity [3]: 105%
CCOc1ccc(OCC2c3ccc(OC(C)C)cc3CCN2C(=O)c2ccc(Cl)c(Cl)c2)cc1 (stereo not given)	122										Activity [1]: 150%
COc1ccc(OC[C@H]2c3ccc(OC(C)C)cc3CCN2C(=O)c2cccc(Cl)c2)cc1		252	297	1.3	1						Activity [4]: 101%
CCOc1ccc(OCC2c3ccc(OC(C)C)cc3CCN2C(=O)c2cccc(Cl)c2)cc1 (stereo not given)	102					5.28	5.74				Emax [9]: 158%; Emax [1]: 128%; Activity [1]: 126%
COc1ccccc1OCC1c2ccc(OC(C)C)cc2CCN1C(=O)c1cccc(Cl)c1 (stereo not given)	99										Activity [3]: 108%; Activity [12]: 110%
COc1ccc(OCC2c3ccc(OC(C)C)cc3CCN2C(=S)c2cccc(F)c2)cc1 (stereo not given)		226	208	2.1	4.2	5.85	6.01	259	5.96	1.9	
CCOc1ccc(OCC2c3ccc(OC4CCCC4)cc3CCN2C(=O)c2cccc(Cl)c2)cc1 (stereo not given)	193					5.40	5.38		5.37		Emax [9]: 221%; Emax [1]: 210%; Activity [1]: 187%; Emax [2]: 188%
COc1ccc(OC[C@@H]2c3ccc(OC(C)C)cc3CCN2C(=O)c2cccc(Cl)c2)cc1		277	267	3.5	4.4			276	5.42	3.5	
COc1ccc(OC[C@H]2c3ccc(OC(C)C)cc3CCN2C(=S)c2cccc(Cl)c2)cc1		253	250	3.8	4.9		5.77		5.70		Activity [4]: 105%
CCOc1ccc(OC[C@@H]2c3ccc(OC(C)C)cc3CCN2C(=S)c2cccc(F)c2)cc1		154	179			6.31	6.42	213	6.24	1.4	
COc1ccc(OCC2c3ccc(OC(C)C)cc3CCN2C(=S)c2cccc(Cl)c2)cc1 (stereo not given)		225	229	1.1	0.8	6.31	6.38	213	6.37	2.6	t1/2 [16]: 29 min; t1/2 [17]: 29 min
COc1ccc(OCC2c3ccc(OC(C)C)cc3CCN2C(=O)c2cccc(Br)c2)cc1 (stereo not given)	312					5.41	5.74		5.59		Emax [9]: 204%; Emax [1]: 286%; Activity [1]: 270%; Emax [2]: 338%
CCOc1ccc(OC[C@@H]2c3ccc(OC(C)C)cc3CCN2C(=O)c2cccc(F)c2)cc1		128				5.33	5.44	204		40	Activity [18]: 110%; Activity [19]: 103%; Activity [20]: 177%; Activity [21]: 136%
CCOc1ccc(OCC2c3ccc(OC(C)C)cc3CCN2C(=S)c2cccc(Cl)c2)cc1 (stereo not given)		278	192	7.6		6.40	5.30	172	5.80		
CCOc1ccc(OCC2c3ccc(OC(C)C)cc3CCN2C(=S)c2ccc(F)c(Cl)c2)cc1 (stereo not given)		159	128			6.08	6.46	222	6.36	17	
CC(C)Oc1ccc(OCC2c3ccc(OC(C)C)cc3CCN2C(=S)c2cccc(F)c2)cc1 (stereo not given)		158	154			6.17	6.15	203	5.92	9	
COc1ccc(OC[C@@H]2c3ccc(OC(C)C)cc3CCN2C(=S)c2cccc(Cl)c2)cc1		307	293	0.5	0.5	6.49	6.32	214	6.32	1.5	
